Data set [1] in a line: Cytotoxicity in human HeLa cells after 24 hrs by XTT assay. The format is cell-based. The method in brief:
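HeLa cells, 30,000 per well in DMEM with 10% fetal serum and penicillin/streptomycin. Compound added from DMSO to final 0.1, 0.25, 0.5, 1, 10, 25, 50, 75, 100 µM; DMSO-only controls. 24 h at 37 °C, then medium exchanged for phenol red-free medium, XTT-PMS added, 4 h at 37 °C, absorbance read at 450 and 500 nm. Two experiments, each in triplicate.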
For orientation: Tetrazolium dyes change colour on reduction, which living cells bring about.

Data set [2] in a line: Therapeutic index, ratio of MCC for human HeLa cells to MIC for Helicobacter pylori. The data set is classed as cell-based. Particulars: read-out: TI.
Data set [3] deals with Helicobacter pylori. The experiment in a line: Antibacterial activity against Helicobacter pylori after 28 hrs by microdilution method. The format is functional. (Dilution methods test growth across graded concentrations, often in twofold steps.)
Data set [4] is described as follows: Binding affinity to Helicobacter pyroli flavodoxin expressed in Escherichia coli by isothermal titration calorimetry analysis. Details: species or system Helicobacter pylori. The method in brief:
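ITC at 25°C: degassed 20 µM protein titrated with ~500 µM inhibitor, both in 50 mM EPPS pH 9.0, 5% DMSO. Injection heats fitted to a 1:1 binding model for Kd.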

Data set [5] has as its system Helicobacter pylori. Nature of the data set: Bactericidal activity against Helicobacter pylori at 2 times MIC. The data set is classed as functional, organism-based.

We go through 41 compounds from ChEMBL document CHEMBL2406954, “Improved flavodoxin inhibitors with potential therapeutic effects against Helicobacter pylori infection” (J Med Chem, 2013).

Structures are written as SMILES. Converted amounts (≈) assume the structure as drawn. The source made the active and inactive calls.

Compound `COC(=O)/C=C/c1cc(C(F)(F)F)cc(C(F)(F)F)c1` displayed an MCC at 24 h in data set [1] of 100 µM.

With `O=[N+]([O-])/C=C/c1ccc(F)cc1Br`, the selectivity ratio in data set [2] turned out to be 2.1. The compound also came in with an MCC at 24 h in data set [1] of 10 µM. Besides, the minimum inhibitory concentration (MIC) (in general, the smallest concentration in the dilution series that meets the test's criterion for growth inhibition) against Helicobacter pylori [3] came to 4.8 µM (≈ 1.18 µg/mL). The dissociation constant (Kd) (usually the concentration at which binding is half-saturated) in data set [4] was 19 µM.

In data set [1], `O=C(OCCSc1ccc([N+](=O)[O-])c2nonc12)c1ccc(Cl)cc1Cl` displayed an MCC at 24 h of 4 µM.

As to `NS(=O)(=O)c1ccc(SCCO)c2nonc12`, the MCC at 24 h in data set [1] came to 100 µM.

In data set [1], `O=C(Nc1ccccc1)OCCSc1ccc([N+](=O)[O-])c2nonc12` had an MCC at 24 h of 2.2 µM.

`O=C(O)/C=C/c1cc(C(F)(F)F)cc(C(F)(F)F)c1` had an MCC at 24 h in data set [1] of 100 µM.

Consider `O=[N+]([O-])/C=C/c1ccccc1I`, for which the selectivity ratio in data set [2] was found to be 0.2. In data set [1], this compound yielded an MCC at 24 h of 1 µM. The compound also showed an MIC with Helicobacter pylori [3] of 4.8 µM (≈ 1.32 µg/mL). Further, the Kd in data set [4] stood at 16 µM.

`O=[N+]([O-])/C=C/c1ccc(Br)cc1`: the selectivity ratio in data set [2] was determined as 15.1. For the same compound, in data set [1], the MCC at 24 h was 8 µM. In the data set on Helicobacter pylori [5], the outcome was Active. For the same compound, in the data set with Helicobacter pylori [3], the MIC was determined as 0.53 µM (≈ 0.121 µg/mL). Moreover, the equilibrium dissociation constant (Kd) in data set [4] amounted to 4.1 µM.

Consider `O=[N+]([O-])/C=C/c1ccc(I)cc1`, for which the selectivity ratio in data set [2] was 9.4. This compound had an MCC at 24 h in data set [1] of 10 µM. Further, the outcome in the data set on Helicobacter pylori [5] was Active. This compound also came in with a minimal inhibitory concentration (MIC) with Helicobacter pylori [3] of 1.06 µM (≈ 0.292 µg/mL). In addition, in data set [4], the affinity, expressed as Kd, was 6.6 µM.

On to `O=[N+]([O-])/C=C/c1cccc(C(F)(F)F)c1`, for which the selectivity ratio in data set [2] was determined as 8.4. Also, the MCC at 24 h in data set [1] was found to be 40 µM. Besides, the outcome with Helicobacter pylori [5] was Active. This compound had an MIC against Helicobacter pylori [3] of 4.75 µM (≈ 1.03 µg/mL). For the same compound, binding in data set [4] was characterised by a dissociation constant (Kd) of 7.9 µM.

`COc1ccc(CSc2ccc([N+](=O)[O-])c3nonc23)cc1`: in data set [1], the MCC at 24 h worked out at 1.7 µM.

For the compound `O=[N+]([O-])/C=C/c1cc(C(F)(F)F)cc(C(F)(F)F)c1`, in data set [2], the selectivity ratio came out at 1.5. Further, in data set [1], the MCC at 24 h turned out to be 3.5 µM. The compound also gave an MIC in the data set on Helicobacter pylori [3] of 2.4 µM (≈ 0.684 µg/mL). In data set [4], this compound came in with a dissociation constant (Kd) of 3.5 µM.

On to `O=[N+]([O-])/C=C/c1c(F)cc(Cl)cc1F`, for which the selectivity ratio in data set [2] came out at 37.7. In data set [1], this compound showed an MCC at 24 h of 20 µM. Besides, the result in the data set on Helicobacter pylori [5] was Active. Further, the lowest concentration to inhibit growth in the data set with Helicobacter pylori [3] (MIC) was 0.53 µM (≈ 0.116 µg/mL). Besides, in data set [4], the Kd stood at 7.4 µM.

Take `O=[N+]([O-])/C=C/c1cc(Cl)cc(Cl)c1`: the selectivity ratio in data set [2] came out at 0.8. In addition, the MCC at 24 h in data set [1] stood at 2 µM. The same compound yielded an MIC against Helicobacter pylori [3] of 2.4 µM (≈ 0.523 µg/mL). Also, in data set [4], the Kd was 0.67 µM.

With `COc1ccc(CSc2ccc(N)c3nonc23)cc1`, the MCC at 24 h in data set [1] turned out to be 100 µM.

On to `O=[N+]([O-])C1=Cc2cc(Cl)ccc2OC1c1ccc(Cl)cc1` (configuration not stated), for which, in data set [1], the MCC at 24 h amounted to 6 µM.

On to `O=[N+]([O-])/C=C/c1cc(Cl)cc(Br)c1`, for which the MCC at 24 h in data set [1] was determined as 2.7 µM. This compound had a Kd in data set [4] of 10 µM.

For the compound `Cc1ccc(Sc2ccc([N+](=O)[O-])c3nonc23)cc1`, in data set [1], the MCC at 24 h amounted to 1.3 µM.

As for `CN(C)c1ccc([N+](=O)[O-])c2nonc12`, the MCC at 24 h in data set [1] was 100 µM.

The compound `O=[N+]([O-])C1=Cc2cc(Cl)ccc2NC1c1ccc(F)cc1` (configuration not stated) returned a Kd in data set [4] of 33 µM.

`COc1ccc(CCCSc2ccc([N+](=O)[O-])c3nonc23)cc1`: the MCC at 24 h in data set [1] is 1 µM.

In the case of `COc1ccc(CSc2ccc(S(N)(=O)=O)c3nonc23)cc1`, in data set [1], the MCC at 24 h is 12 µM.

In data set [4], `O=[N+]([O-])C1=Cc2cc(Cl)cc(Cl)c2OC1c1ccc(Br)cc1` (configuration not stated) showed a Kd of 25 µM.

`O=[N+]([O-])/C=C/c1ccc(F)cc1`: the selectivity ratio in data set [2] worked out at 18.9. The MCC at 24 h in data set [1] was 20 µM. Besides, the outcome in the data set on Helicobacter pylori [5] was Active. This compound also had an MIC with Helicobacter pylori [3] of 1.06 µM (≈ 0.177 µg/mL). The compound also registered a Kd in data set [4] of 40 µM.

`COC(=O)C1=C(c2ccccc2Cl)Oc2ccc([N+](=O)[O-])cc2C1` had an MCC at 24 h in data set [1] of 70 µM.

For `CCOC(=O)C1=Cc2cc(Cl)cc(Cl)c2OC1c1ccc(F)cc1` (configuration not stated), in data set [1], the MCC at 24 h was 12 µM.

With `Brc1cccc2nsnc12`, the MCC at 24 h in data set [1] turned out to be 100 µM.

`CSc1ccc(C2Oc3ccccc3C=C2[N+](=O)[O-])cc1` (configuration not stated) returned an MCC at 24 h in data set [1] of 1 µM.

Consider `O=[N+]([O-])C1=Cc2cc(Cl)ccc2OC1c1ccc(F)cc1` (configuration not stated), for which, in data set [1], the MCC at 24 h stood at 6 µM.

Consider `O=[N+]([O-])/C=C/c1cc(C(F)(F)F)ccc1F`, for which the selectivity ratio in data set [2] turned out to be 15.1. The MCC at 24 h in data set [1] was 8 µM. This compound also came in with an MIC in the data set with Helicobacter pylori [3] of 0.53 µM (≈ 0.125 µg/mL). This compound also yielded a Kd in data set [4] of 4.4 µM.

For `O=[N+]([O-])/C=C/c1ccccc1C(F)(F)F`, the selectivity ratio in data set [2] came to 0.04. The MCC at 24 h in data set [1] was 0.1 µM. This compound gave an MIC against Helicobacter pylori [3] of 2.4 µM (≈ 0.521 µg/mL). For the same compound, the equilibrium dissociation constant (Kd) in data set [4] came to 8.8 µM.

`COc1ccc(Sc2ccc([N+](=O)[O-])c3nonc23)cc1`: in data set [2], the selectivity ratio came out at 1.5. In addition, the MCC at 24 h in data set [1] stood at 3 µM. Besides, the result with Helicobacter pylori [5] was Active. This compound also showed an MIC in the data set on Helicobacter pylori [3] of 2 µM (≈ 0.607 µg/mL). In addition, the Kd in data set [4] is 2.6 µM.

In data set [1], `COc1ccc(C2(C)SCc3cc(C)c(C)cc3CS2)cc1` displayed an MCC at 24 h of 100 µM.

As to `O=[N+]([O-])/C=C/c1c(F)c(F)c(F)c(F)c1F`, in data set [2], the selectivity ratio stood at 0.001. This compound displayed an MCC at 24 h in data set [1] of 0.01 µM. The same compound displayed a minimum inhibitory concentration (MIC) in the data set on Helicobacter pylori [3] of 8 µM (≈ 1.91 µg/mL). In addition, in data set [4], the dissociation constant (Kd) was 10 µM.

As for `COc1cccc(/C=C(\C)[N+](=O)[O-])c1`, in data set [2], the selectivity ratio was determined as 0.3. In data set [1], this compound registered an MCC at 24 h of 0.7 µM. The MIC in the data set with Helicobacter pylori [3] was 2.4 µM (≈ 0.464 µg/mL). This compound returned an equilibrium dissociation constant (Kd) in data set [4] of 5.5 µM.

With `O=[N+]([O-])/C=C/c1ccc(Cl)c(C(F)(F)F)c1`, the selectivity ratio in data set [2] stood at 4.7. This compound displayed an MCC at 24 h in data set [1] of 5 µM. This compound also registered an MIC with Helicobacter pylori [3] of 1.06 µM (≈ 0.267 µg/mL). The compound also gave a Kd in data set [4] of 2.8 µM.

As for `O=[N+]([O-])C1=Cc2c(ccc3ccccc23)OC1c1ccc(F)cc1` (configuration not stated), the selectivity ratio in data set [2] worked out at 8.3. The compound further registered an MCC at 24 h in data set [1] of 10 µM. For the same compound, in the data set on Helicobacter pylori [5], the result was Active. The compound further registered an MIC in the data set on Helicobacter pylori [3] of 1.2 µM (≈ 0.386 µg/mL). In data set [4], the equilibrium dissociation constant (Kd) turned out to be 0.78 µM.

With `O=C(Nc1ccc(Cl)cc1Cl)OCCSc1ccc([N+](=O)[O-])c2nonc12`, the MCC at 24 h in data set [1] stood at 1.7 µM.

`COc1ccc(C(=O)OCCSc2ccc([N+](=O)[O-])c3nonc23)cc1` came in with an MCC at 24 h in data set [1] of 8 µM.

Turning to `O=[N+]([O-])C1=Cc2cc(Cl)cc(Cl)c2OC1c1ccc(I)cc1` (configuration not stated), the MCC at 24 h in data set [1] was 10 µM.

For `O=[N+]([O-])C1=Cc2cc(Cl)cc(Cl)c2OC1c1ccc(F)cc1` (configuration not stated), in data set [1], the MCC at 24 h stood at 6 µM.
